From PubChem BioAssay
Only some compounds are listed: those with a hit (about 1.9% of all), similar ones and a draw of the others.
NR1D1 modulator – modulators of Rev-erb alpha DNA binding, primary screen, biochemical, FITC-DNA, fluorescence polarization, uHTS; activity, % at 10 µM; AID 1259318, 2017; Rev-erbα–FITC-DNA binding, 90 min; hit rate 0.79% among 370,000;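 active = activity above about 14%, limit read from the data; passing the limit was not always enough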;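 also: 0% = DMSO wells with 35 nM protein and 100% = DMSO wells with 750 nM protein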
NR2E3 ag-1 – NR2E3 agonists in two-hybrid cells, primary screen, cell-based, luminescence, CHO-S, Gal4-NCOR/VP16-NR2E3; Photoreceptor-specific nuclear receptor (Homo sapiens), Q9Y5X4; hit rate 0.35% among 360,000; luciferase; inhibition of corepressor binding, % at 3.98 µM;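 active = inhibition above the mean of all tested compounds plus 3 SD, cut at about 70% in these data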;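 also: 0% = DMSO with NR2E3 transfected cells and 100% = cells lacking NR2E3 construct; higher means lower luciferase signal from less NR2E3 corepressor binding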
Target sequence (Q9Y5X4 whole entry, looked up, the tested form may be a part): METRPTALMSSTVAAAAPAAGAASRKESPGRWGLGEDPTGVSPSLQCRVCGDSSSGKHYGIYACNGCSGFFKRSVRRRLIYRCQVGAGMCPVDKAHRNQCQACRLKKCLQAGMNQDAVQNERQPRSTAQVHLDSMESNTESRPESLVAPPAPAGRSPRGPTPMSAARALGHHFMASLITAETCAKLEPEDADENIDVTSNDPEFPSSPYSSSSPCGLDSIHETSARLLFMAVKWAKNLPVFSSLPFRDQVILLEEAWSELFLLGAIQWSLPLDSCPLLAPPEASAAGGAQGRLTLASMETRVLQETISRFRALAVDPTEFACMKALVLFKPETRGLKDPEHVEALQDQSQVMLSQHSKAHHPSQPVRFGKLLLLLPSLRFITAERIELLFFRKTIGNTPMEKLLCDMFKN
PG9 Ab binder – binders of HIV-1 gp120 antibody PG9, primary screen, biochemical, TR-FRET | TR-FRET gp120-PG9 antibody binding | inhibition, % at 6.7 µM | hit rate 0.43% among 360,000 | AID 624416, 2012; in the data active = inhibition above about 8.5%
MT1-MMP act inh – blockers of MT1-MMP proenzyme processing, primary screen, HT1080 RFP-PRO-GFP cells, GFP/RFP fluorescence. Matrix metalloproteinase-14 (Homo sapiens), P50281. hit rate 0.061% among 360,000. GFP/RFP ratio change, % at 20 µM. AID 651647, 2012. GFP/RFP ratio fluorescence, overnight; percent of plate control window, DMSO zero;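 active = GFP/RFP ratio change of at least 30% with cell ATP level not reduced by more than half and red fluorescence within 50% of control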
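Assay system: HT1080 RFP-PRO-GFP cells. Benchmarks: DMSO vehicle wells and RFP-L50D-GFP reporter cell wells. Times: overnight cell settling, then overnight compound exposure, 37 °C, 5% CO2. Compound: 20 µM single dose, 1% DMSO. Read-out basis: GFP/RFP fluorescence ratio.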
NR2E3 ag-2 – inhibitors of NR2E3-RetCOR corepressor binding, primary screen, NR2E3 agonist project, biochemical, TR-FRET, GST-NR2E3, biotin-RetCOR; Photoreceptor-specific nuclear receptor (Homo sapiens), Q9Y5X4; 1536-well; inhibition of corepressor binding, % at 4.78 µM; hit rate 0.12% among 320,000; AID 2300, 2010;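 active = percent inhibition above the cutoff of mean plus 3 SD of all tested compounds, set per screening campaign, cut at about 20% in these data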;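 also: 0% = DMSO wells and 100% = biotin wells as full block of FRET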
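System: GST-tagged NR2E3 plus biotinylated RetCOR corepressor; Buffer or medium: pH 7.5 Tris-based buffer; Probe or stimulus: RetCOR corepressor, biotinylated, 7 nM; Doses: compound at 4.8 µM, single dose; Schedule: 5 h incubation at 4 °C; Technique: time-resolved FRET; Evaluation: percent inhibition of TR-FRET ratio; Replication: one well per compound, singlicate testing.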
SKN-1 inh – suppressors of acrylamide-induced Pgst-4::GFP reporter in worms, primary screen, SKN-1 inhibitor project, whole organism, uHTS, GFP/RFP fluorescence ratio, strain VP596; C. elegans VP596 Pgst-4::GFP/RFP ratio, 24 h; inhibition, % at 21.8 µM; hit rate 0.49% among 360,000; AID 624304, 2012;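 active = interference check ratio from 0.5 to 1.5 plus GFP to RFP signal ratio inhibition reaching or exceeding a fixed threshold, cut at about 30% in these data, passing the limit was not always enough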
PG9 binder conf – binders of anti-gp120 antibody PG9, confirmation, biochemical, TR-FRET | shares compounds with PG9 Ab binder | TR-FRET PG9 antibody binding | inhibition, % at 6.7 µM | hit rate 90% among 1,500; in the data active = inhibition above about 9%
PGV04 counter – binders of control antibody PGV04, counter-screen for PG9 antibody binder project, biochemical, TR-FRET, distinct HIV envelope site; TR-FRET PGV04 antibody-gp120 binding; hit rate 95% among 1,500; inhibition, % at 6.7 µM; shares compounds with PG9 Ab binder; in the data active = inhibition above about 9.5%
PG9 binder DR – small-molecule binders of antibody PG9, dose response, biochemical, TR-FRET, HIV-1 gp120 antibody; TR-FRET PG9 antibody-gp120 binding inhibition; shares compounds with PG9 Ab binder; 95 tested, under 10 active; IC50, µM; AID 651848, 2012; in the data active = IC50 below about 10 µM
PGV04 DR counter – binders of control antibody PGV04, dose response, counter-screen for PG9 antibody binder project, biochemical, TR-FRET, distinct HIV envelope site; shares compounds with PG9 Ab binder; TR-FRET binding to control antibody PGV04; IC50, µM; hit rate 20% among 95
PG126 binding DR – binders of control antibody PG126, dose response, counter-screen for PG9 antibody binder project, biochemical, TR-FRET, distinct HIV envelope site; shares compounds with PG9 Ab binder; TR-FRET binding to antibody PG126, counterscreen; IC50, µM; hit rate 20% among 95; AID 651939, 2012
An asterisk follows results filed as active; i = inactive; x = no result shown. Rule as the data show it, unless noted: active = IC50 below about 9 µM; inactive = the rest.

SMILES	NR1D1 modulator	NR2E3 ag-1	PG9 Ab binder	MT1-MMP act inh	NR2E3 ag-2	SKN-1 inh	PG9 binder conf	PGV04 counter	others
O=C(CCCCCn1c(=S)[nH]c2cc3c(cc2c1=O)OCO3)NCCc1ccccc1	18	-3	20*	0	14	8	17*	24*
COC(=O)c1cc(-c2ccc(Br)cc2)c2c(=O)[nH]c(=O)n(C)c2n1	9	7	20*	1	3	2	29*	16*	PG9 binder DR=>67;PGV04 DR counter=i;PG126 binding DR=i
Cc1[nH]c2ccccc2c1C1=CC(=O)C=CC1=O	17	27	10*	3	x	6	20*	25*
COC(=O)[C@]12C[C@H](CC(=O)NCCCCc3ccccc3)C(=O)N(Cc3ccccc3)C1=C[C@H](C(C)(C)C)O[C@@H]2C	-1	x	-2	x	x	x	x	x
CCCCS(=O)(=O)N1CCCc2nc(-c3ccc(Br)cc3)ccc21	-4	x	7	x	x	x	x	x
O=C(Nc1ccc([N+](=O)[O-])cc1)c1cccc([N+](=O)[O-])c1	2	-19	1	0	x	4	x	x
COc1ccc(-n2c(SCC(=O)Nc3ccc4c(c3)OCO4)nc3ccccc3c2=O)cc1	2	-3	-3	5	3	15	x	x
CCOc1cc(OCC)cc(C(=O)N2CCC[C@@H]2C(=O)N2CCC[C@H]2C(=O)NCc2ccccc2)c1	-7	x	1	x	x	x	x	x
COc1cc(NC(=O)c2cc3ccccc3o2)c(OC)cc1Cl	16	-28	20*	-1	0	7	18*	34*
CCN(CC)CCCN1C(=O)C(O)=C(C(=O)c2cc3cccc(OC)c3o2)C1c1ccncc1 (stereo unspecified)	-1	-18	15*	-8	11	6	26*	37*
COc1ccc(C(=O)COC(=O)c2ccc(N(C)C)cc2)cc1	6	17	15*	5	9	7	23*	26*
COc1ccc2oc(=O)c(C(=O)NCc3ccc(C)cc3)cc2c1	4	-1	8.8*	3	-3	11	16*	24*
CC(=O)c1ccc(NC(=O)c2ccc(-n3cnnn3)cc2)cc1	5	16	17*	0	x	-9	33*	46*
O=C(CSc1nnc2ccccn12)Nc1cccc(-c2nc3ccccc3s2)c1	20	-128	8.9*	4	1	6	13*	25*
O=C(Nc1cccc(-c2ccc(N3CCOCC3)nn2)c1)c1ccc(Cl)cc1	0	-45	3	3	-1	5	x	x
CCOC(=O)Nc1nc(C)c(C(=O)c2ccc(Cl)cc2)s1	4	-1	10*	x	-8	-13	17*	33*
CCc1nnc2sc(-c3cc(-c4ccccc4)nc4ccccc34)nn12	13	7	8.6*	0	2	6	7	10*
Cc1onc(-c2c(F)cccc2Cl)c1C(=O)Nc1nnc(-c2ccccc2)s1	-1	-10	9.6*	-1	3	5	15*	23*
Cn1c(CCNC(=O)C2CCCCC2)nc2cc([N+](=O)[O-])ccc21	-2	-28	-1	-4	4	8	x	x
O=C(COC(=O)c1ccccc1)Nc1ncc([N+](=O)[O-])s1	-22	-76	3	1	x	6	x	x
COC(=O)c1ccccc1NC(=O)COc1ccc2c(c1)OCO2	11	-23	9.2*	-3	5	4	6	7
CC(=O)c1ccc(N2CCN(C(=S)Nc3cc(C)ccc3C)CC2)cc1	8	-19	12*	-1	-1	9	8.8*	15*
Cc1ccc(SCCC(=O)Nc2ccc(OCc3ccccc3)cc2)cc1	3	-30	9.2*	-2	4	-5	15*	19*
NC(=O)c1nn(-c2ccccc2)nc1NC(=O)Cn1nnc(-c2ccccc2)n1	-3	-19	8.6*	-1	4	9	18*	19*
COCc1[nH]nc2c1C(c1cccc(C(F)(F)F)c1)NC2=O (stereo unspecified)	-1	x	0	x	x	x	x	x
SMILES	NR1D1 modulator	NR2E3 ag-1	PG9 Ab binder	MT1-MMP act inh	NR2E3 ag-2	SKN-1 inh	PG9 binder conf	PGV04 counter	others
COC(=O)c1ccc(CNC(=O)COC(=O)c2ccc(N(C)C)cc2)cc1	13	-12	26*	4	-5	-1	24*	39*
COC(=O)[C@]12C[C@H](CC(=O)NCCCN3CCCC3=O)C(=O)N(Cc3cccc4ccccc34)C1=C[C@H](C(C)C)O[C@@H]2C1CC1	12	x	x	x	x	x	x	x
O=C(/C=C/c1cccc(F)c1)c1ccc(N2CCOCC2)cc1	-5	-33	0	-4	-3	10	x	x
CCOc1ccc2nc(SCC(=O)NNC(=O)c3ccco3)c(C)cc2c1	2	17	-1	2	2	15	x	x
C=CCN1[C@H](C)COc2cc(N3CCSCC3)ccc2S1(=O)=O	-4	x	x	x	x	x	x	x
Cc1cccc(S(=O)(=O)NC(=O)C2(C)CCN2C(=O)Cc2cccs2)c1 (stereo unspecified)	-4	14	2	5	x	-4	x	x
CCc1cc2ccc(C)c(C)c2nc1SCC(=O)Nc1cc(C)on1	16	20	1	0	1	-5	x	x
CCCCn1nnc(NC(=O)c2sc3cc(Cl)ccc3c2Cl)n1	-3	1	14*	0	16	15	26*	36*
O=C(C(=O)N1CCC(CNC(=O)C2COc3ccccc3O2)CC1)c1cc2ccccc2o1 (stereo unspecified)	2	x	0	x	x	x	x	x
